Active and inactive are the calls of the source. No cut-off for these calls is given here.
Columns and labels:
Assay type in all cases: functional
[1] = tested on: MDA-MB-231; experiment: Antiinvasive activity in human MDA-MB-231 cells assessed as inhibition of cell invasion at 5 uM by boyden chamber method relative to control
[2] = tested on: MDA-MB-231; experiment: (§1) Ex vivo antitumor activity against human MDA-MB-231 cells co-cultured with neonatal Swiss mouse bone in BGJb medium assessed as inhibition of tumor growth at 5 uM administered simultaneously with cancer cells measured on day 7 post treatment by Gaussia luciferase reporter gene assay relative to control
In short: (§2)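 Calvariae from […] Swiss mouse pups were punched into 4 or 5 mm disks. Each was seeded with 1 x 10^4 tumor cells (lentiviral secreted Gaussia luciferase/GFP-blasticidin, FACS-sorted GFP+) in BGJb plus 10% fetal calf serum at 37°C, 5% CO2. After 24 h bones moved to fresh wells; medium changed every 2 days. Conditioned-medium luciferase read as RLU. Biological triplicate, mean ± SD, Welch's t-test.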

[3] = tested on: MDA-MB-231; experiment: (§3) Ex vivo antitumor activity against human MDA-MB-231 cells co-cultured with neonatal Swiss mouse bone in BGJb medium assessed as inhibition of tumor growth at 5 uM administered on day 2 post cancer cells addition measured on day 5 post treatment by Gaussia luciferase reporter gene assay relative to control; in short: as §2
[4] = tested on: MDA-MB-231; experiment: as §3, with “day 7” for “day 5”; in short: as §2
[5] = tested on: MDA-MB-231; experiment: as §1, with “5” for “7”; in short: as §2

Row | SMILES | inhibition at 5 µM [1] [%] | TGI [2] | TGI [3] | TGI [4] | TGI [5] | inhibition [1]
1 | Cc1ccc(N2C(=O)C3NN=C(c4ccc(Cl)cc4)C3C2c2cccc(C(F)(F)F)c2)cc1Br (stereo not given) | > 70 | Active | Active | Active | Active | –
2 | CCCN1N=C(c2ccc(Cl)cc2)C2C1C(=O)N(c1ccc(C)c(Br)c1)C2c1cccc(F)c1 (stereo not given) | > 70 | Active | Active | Active | Active | –
3 | Cc1ccc(N2C(=O)C3C(C(c4ccc(Cl)cc4)=NN3C)C2c2cccc(F)c2)cc1Br (stereo not given) | > 70 | Active | Active | Active | Active | –
4 | O=C1C2NN=C(c3ccc(Cl)cc3)C2C(c2ccc(C(F)(F)F)cc2)N1CCc1c[nH]c2ccccc12 (stereo not given) | 90 | Active | Active | Active | Active | –
5 | O=C1C2NN=C(c3ccc(Cl)cc3)C2C(c2cccc(F)c2)N1c1cccc(Br)c1 (stereo not given) | > 70 | Active | Active | Active | Active | –
6 | O=C1C2NN=C(c3ccc(Cl)cc3)C2C(c2cccc(F)c2)N1CCc1cccnc1 (stereo not given) | 40 | Active | Active | Active | Active | –
7 | O=C1C2C(C(c3ccc(Cl)cc3)=NN2C2CCCCC2)C(c2cccc(F)c2)N1CCc1c[nH]c2ccccc12 (stereo not given) | – | Active | Active | Active | Active | inactive

Source: ChEMBL document CHEMBL4308891, “Small molecules inhibit ex vivo tumor growth in bone” (Bioorg Med Chem, 2018)
